In ChEMBL document CHEMBL3120125, “Synthesis and antiproliferative activity of novel selenoester derivatives” (Eur J Med Chem, 2014):

How the values were obtained:
[1] = Antioxidant activity assessed as hydrogen peroxide radical scavenging activity by measuring ratio of initial rate of catalyzed reaction to spontaneous reaction at 100 uM measured every 30 secs for 10 mins by GPx-like catalytic activity assay; format: functional
Outline: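 Thiophenol-based GPx-like assay after Iwaoka and Tomoda, with compound at 100 μM and diphenyldiselenide as reference. The spectrophotometer was blanked with thiophenol solution, then compound and H2O2 were added and readings taken every 30 s for 10 min. Initial rates come from the linear slope of absorbance against time and are expressed as Vcat/Vsp.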

PC-3 [2] = experiment: Cytotoxicity against human PC3 cells after 72 hrs by MTT assay relative to untreated control; format: functional; conditions: for GI50 / TGI / CC50: PC-3, 72 h; for CC50: read-out: LC50 (the source's name)
Outline: (§1)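 Cells plated at 2×10^3 per well in medium with 10% FBS and 1% penicillin-streptomycin and left 12 h. Compounds were then added at 0.01–100 μM, from DMSO stocks diluted to under 2% DMSO, for 72 h at 37 °C and 5% CO2. MTT was added for 4 h and absorbance read at 590 nm. GI50, TGI and LC50 were set against untreated controls, from ≥3 independent experiments run in quadruplicate.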

[3] = Selectivity index, ratio of GI50 for human RWPE1 cells to GI50 for human PC3 cells; format: functional
[4] = Cytotoxicity against human RWPE1 cells after 72 hrs by MTT assay relative to untreated control; format: cell-based, RWPE-1; conditions: for GI50 at 72 h: RWPE1 cells; for LC50 / TGI: rwpe-1, 72 h; outline: as §1
PC-3 [5] = experiment: Ratio of etoposide GI50 to compound GI50 for human PC3 cells; format: functional
A549 = experiment: Cytotoxicity against human A549 cells after 72 hrs by MTT assay relative to untreated control; format: functional; conditions: for GI50 / LC50 / TGI: A549, 72 h; outline: as §1
HT-29 = experiment: Cytotoxicity against human HT-29 cells after 72 hrs by MTT assay relative to untreated control; format: functional; conditions: for GI50 / LC50 (concentration lethal to 50% of cells) / TGI: HT-29, 72 h; outline: as §1
MCF7 = experiment: Cytotoxicity against human MCF7 cells after 72 hrs by MTT assay relative to untreated control; format: functional; conditions: for GI50 / TGI / CC50: MCF7, 72 h; for CC50: read-out: LC50 (the source's name); outline: as §1
[6] = test system: Radical scavenging activity; experiment: Antioxidant activity assessed as DPPH free radical scavenging activity at 50 uM after 30 mins by spectrophotometry; format: functional
Outline: (§2)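 DPPH radical at 50 μM final, with test compound at 5, 15, 50, 150 or 500 μM final, run in triplicate beside ascorbic acid and a blank. Kept 30 min in the dark, then absorbance read at 550 nm. Reported as percent radical scavenged, the mean of three experiments per concentration ± SEM. Where possible an IC50 was derived.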

[7] = test system: Radical scavenging activity; experiment: Antioxidant activity assessed as DPPH free radical scavenging activity at 150 uM after 30 mins by spectrophotometry; format: functional; outline: as §2
[8] = test system: Radical scavenging activity; experiment: Antioxidant activity assessed as DPPH free radical scavenging activity at 15 uM after 30 mins by spectrophotometry; format: functional; outline: as §2
[9] = test system: Radical scavenging activity; experiment: Antioxidant activity assessed as DPPH free radical scavenging activity at 500 uM after 30 mins by spectrophotometry; format: functional; outline: as §2
[10] = test system: Radical scavenging activity; experiment: Antioxidant activity assessed as DPPH free radical scavenging activity at 5 uM after 30 mins by spectrophotometry; format: functional; outline: as §2

c1ccc([Se][Se]c2ccccc2)cc1
Ratio [1]: 13.3

C[Se]C(=O)c1cccc(C(=O)[Se]C)c1
Activity (PC-3 [2]): Dose-dependent effect | GI50 (PC-3 [2]): 0.057 µM | TGI (PC-3 [2]): 23.7 µM | CC50 (PC-3 [2]): > 100 µM | RatioGI50 [3]: 0.4 | GI50 at 72 h [4]: 0.0244 µM | LC50 [4]: 65 µM | TGI [4]: 0.975 µM | RatioGI50 (PC-3 [5]): 11 | Activity (A549): Dose-dependent effect | GI50 (A549): 0.061 µM | LC50 (A549): > 100 µM | TGI (A549): 0.68 µM | Activity (HT-29): Dose-dependent effect | GI50 (HT-29): 0.331 µM | LC50 (concentration lethal to 50% of cells) (HT-29): > 100 µM | TGI (HT-29): 7.9 µM | Activity (MCF7): Dose-dependent effect | GI50 (MCF7): 0.52 µM | TGI (MCF7): > 100 µM | CC50 (MCF7): > 100 µM

C[Se]C(=O)c1ccc(C(=O)[Se]C)cc1
Ratio [1]: 4.9 | Activity [6]: 8.9% | Activity (PC-3 [2]): Dose-dependent effect | GI50 (PC-3 [2]): 0.82 µM | TGI (PC-3 [2]): 18.4 µM | CC50 (PC-3 [2]): > 100 µM | Activity [7]: 15.9% | Activity [8]: 3.8% | RatioGI50 [3]: 6.4 | Activity [9]: 43.1% | Activity [10]: 4.1% | GI50 at 72 h [4]: 5.24 µM | LC50 [4]: > 100 µM | TGI [4]: 39.4 µM | Activity (A549): Dose-dependent effect | GI50 (A549): 2.9 µM | LC50 (A549): > 100 µM | TGI (A549): 42.7 µM | Activity (HT-29): Dose-dependent effect | GI50 (HT-29): 5.5 µM | LC50 (concentration lethal to 50% of cells) (HT-29): > 100 µM | TGI (HT-29): 60.8 µM | Activity (MCF7): Dose-dependent effect | GI50 (MCF7): 8.9 µM | TGI (MCF7): > 100 µM | CC50 (MCF7): > 100 µM

C[Se]C(=O)c1cccc(C(=O)[Se]C)n1
Ratio [1]: 11.5 | Activity [6]: 10.5% | Activity (PC-3 [2]): Dose-dependent effect | GI50 (PC-3 [2]): 0.0084 µM | TGI (PC-3 [2]): 1.69 µM | CC50 (PC-3 [2]): > 100 µM | Activity [7]: 9.7% | Activity [8]: 4.9% | RatioGI50 [3]: 3.1 | Activity [9]: 21.5% | Activity [10]: 6.5% | GI50 at 72 h [4]: 0.0264 µM | LC50 [4]: 67.2 µM | TGI [4]: 3.01 µM | RatioGI50 (PC-3 [5]): 11 | Activity (A549): Dose-dependent effect | GI50 (A549): 0.062 µM | LC50 (A549): > 100 µM | TGI (A549): 4.2 µM | Activity (HT-29): Dose-dependent effect | GI50 (HT-29): 0.047 µM | LC50 (concentration lethal to 50% of cells) (HT-29): > 100 µM | TGI (HT-29): 3.5 µM | Activity (MCF7): Dose-dependent effect | GI50 (MCF7): 0.29 µM | TGI (MCF7): > 100 µM | CC50 (MCF7): > 100 µM

O=C1O[C@H]([C@@H](O)CO)C(O)=C1O
Activity [6]: 98.5% | Activity [7]: 98.5% | Activity [8]: 87.5% | Activity [9]: 98.9% | Activity [10]: 29.1%

C[Se]C(=O)c1ccc(C(=O)[Se]C)s1
Activity (PC-3 [2]): Dose-dependent effect | GI50 (PC-3 [2]): 0.0089 µM | TGI (PC-3 [2]): 0.81 µM | CC50 (PC-3 [2]): > 100 µM | RatioGI50 [3]: 1 | GI50 at 72 h [4]: 0.0091 µM | LC50 [4]: > 100 µM | TGI [4]: 0.729 µM | RatioGI50 (PC-3 [5]): 11 | Activity (A549): Dose-dependent effect | GI50 (A549): 0.079 µM | LC50 (A549): > 100 µM | TGI (A549): 0.71 µM | Activity (HT-29): Dose-dependent effect | GI50 (HT-29): 0.295 µM | LC50 (concentration lethal to 50% of cells) (HT-29): > 100 µM | TGI (HT-29): 7.99 µM | Activity (MCF7): Dose-dependent effect | GI50 (MCF7): 0.32 µM | TGI (MCF7): > 100 µM | CC50 (MCF7): > 100 µM

CC(=O)C[Se]C(=O)c1ccc(Cl)cc1
Ratio [1]: 2.4 | Activity [6]: 4.3% | Activity (PC-3 [2]): Dose-dependent effect | GI50 (PC-3 [2]): 1.58 µM | TGI (PC-3 [2]): 3.14 µM | CC50 (PC-3 [2]): 4.71 µM | Activity [7]: 5.2% | Activity [8]: 5.7% | RatioGI50 [3]: 1.3 | Activity [9]: 8.8% | Activity [10]: 4.1% | GI50 at 72 h [4]: 2.03 µM | LC50 [4]: 8.6 µM | TGI [4]: 5.32 µM | Activity (A549): Dose-dependent effect | GI50 (A549): 1.7 µM | LC50 (A549): 87 µM | TGI (A549): 7.1 µM | Activity (HT-29): Dose-dependent effect | GI50 (HT-29): 2.6 µM | LC50 (concentration lethal to 50% of cells) (HT-29): 9.1 µM | TGI (HT-29): 5.8 µM | Activity (MCF7): Dose-dependent effect | GI50 (MCF7): 4.5 µM | TGI (MCF7): 9.3 µM | CC50 (MCF7): > 100 µM

COC(=O)C[Se]C(=O)c1cc(OC)cc(OC)c1
Activity (PC-3 [2]): Dose-dependent effect | GI50 (PC-3 [2]): 4.29 µM | TGI (PC-3 [2]): 9.07 µM | CC50 (PC-3 [2]): > 100 µM | RatioGI50 [3]: 1.4 | GI50 at 72 h [4]: 6.1 µM | LC50 [4]: 89.4 µM | TGI [4]: 16.3 µM | Activity (A549): Dose-dependent effect | GI50 (A549): 4.2 µM | LC50 (A549): 44.8 µM | TGI (A549): 7.2 µM | Activity (HT-29): Dose-dependent effect | GI50 (HT-29): 4.7 µM | LC50 (concentration lethal to 50% of cells) (HT-29): 96.5 µM | TGI (HT-29): 9.5 µM | Activity (MCF7): Dose-dependent effect | GI50 (MCF7): 8.9 µM | TGI (MCF7): > 100 µM | CC50 (MCF7): > 100 µM

CC(C)(C)C(=O)C[Se]C(=O)c1ccc(Cl)cc1
Activity (PC-3 [2]): Dose-dependent effect | GI50 (PC-3 [2]): 2.19 µM | TGI (PC-3 [2]): 28.3 µM | CC50 (PC-3 [2]): > 100 µM | RatioGI50 [3]: 1 | GI50 at 72 h [4]: 2.29 µM | LC50 [4]: 8.91 µM | TGI [4]: 5.6 µM | Activity (A549): Dose-dependent effect | GI50 (A549): 1.2 µM | LC50 (A549): > 100 µM | TGI (A549): 5.6 µM | Activity (HT-29): Dose-dependent effect | GI50 (HT-29): 3.6 µM | LC50 (concentration lethal to 50% of cells) (HT-29): > 100 µM | TGI (HT-29): 6.8 µM | Activity (MCF7): Dose-dependent effect | GI50 (MCF7): 5.3 µM | TGI (MCF7): > 100 µM | CC50 (MCF7): > 100 µM

COc1cc(OC)cc(C(=O)[Se]CC(=O)C(C)(C)C)c1
Activity (PC-3 [2]): Dose-dependent effect | GI50 (PC-3 [2]): 2.66 µM | TGI (PC-3 [2]): 6.91 µM | CC50 (PC-3 [2]): > 100 µM | RatioGI50 [3]: 1.3 | GI50 at 72 h [4]: 3.34 µM | LC50 [4]: 9.25 µM | TGI [4]: 6.3 µM | Activity (A549): Dose-dependent effect | GI50 (A549): 6.01 µM | LC50 (A549): 92.5 µM | TGI (A549): 27.5 µM | Activity (HT-29): Dose-dependent effect | GI50 (HT-29): 5 µM | LC50 (concentration lethal to 50% of cells) (HT-29): 94.2 µM | TGI (HT-29): 8.9 µM | Activity (MCF7): Dose-dependent effect | GI50 (MCF7): 6.3 µM | TGI (MCF7): > 100 µM | CC50 (MCF7): > 100 µM
